{"data": "Measured values gathered from unrelated publications", "read-out": "cell growth or viability", "note": "Compare with care: the assays were run in different laboratories."}
{"Structure (SMILES)": "COc1ccc(-c2ccc(-c3ccc(C(=N)N)nc3)s2)cc1Cl", "cell line": "EKVX", "technique": "SRB", "endpoint": "GI50", "result": "1.79 µM"}
{"Structure (SMILES)": "CCOC(=O)c1c(C)ncn1CC(c1cn(C)c2ccc([N+](=O)[O-])cc12)c1cn(C)c2ccc([N+](=O)[O-])cc12", "cell line": "DH82", "technique": "MTS", "tested at": "200 µM", "time": "72 h", "endpoint": "inhibition", "result": "43%"}
{"Structure (SMILES)": "COc1ccc(-c2ccc(-c3ccc(C(=N)N)nc3)s2)cc1", "cell line": "EKVX", "technique": "SRB", "endpoint": "GI50", "result": "1.7 µM"}
{"Structure (SMILES)": "COc1ccc(NC(=O)c2c(Nc3ccccc3)sc(C(=O)NN=Cc3ccc(Cl)cc3)c2NC(C)=O)cc1", "cell line": "HCT-116", "technique": "SRB", "tested at": "10 µM", "time": "48 h", "endpoint": "viability", "result": "61.3%"}
{"Structure (SMILES)": "CCn1c(=O)c(-c2cc(NC(=O)Nc3ccccc3)c(F)cc2Br)cc2cnc(NC)cc21", "cell line": "32D", "endpoint": "GI50", "result": "> 3 µM"}
{"Structure (SMILES)": "COc1ccc(C=NNC(=O)c2sc(Nc3ccccc3)c(C(=O)Nc3ccc(OC)cc3)c2NC(C)=O)cc1", "cell line": "HCT-116", "technique": "SRB", "tested at": "1 µM", "time": "48 h", "endpoint": "viability", "result": "59.4%"}
{"Structure (SMILES)": "COc1ccc2occ(/C=C/c3cc(OC)c(OC)c(OC)c3)c(=O)c2c1", "cell line": "HSC-2", "technique": "MTT", "time": "23 h", "endpoint": "CC50", "result": "4.2 µM"}
{"Structure (SMILES)": "c1ccc(-c2ccc(CNCC3(N4CCCC4)COC3)s2)cc1", "cell line": "U-87 MG", "tested at": "30 µM", "time": "48 h", "endpoint": "viability", "result": "55.6%"}
{"Structure (SMILES)": "COc1ccc(NC(=O)c2c(Nc3ccccc3)sc(C(=O)NN=Cc3ccccc3)c2NC(C)=O)cc1", "cell line": "HCT-116", "technique": "SRB", "tested at": "1 nM", "time": "48 h", "endpoint": "viability", "result": "101%"}
{"Structure (SMILES)": "COc1ccc2occ(/C=C/c3ccc(O)cc3)c(=O)c2c1", "cell line": "HSC-2", "technique": "MTT", "time": "6.7 h", "endpoint": "CC50", "result": "9.5 µM"}
{"Structure (SMILES)": "CCCCCCCCCCCCCCCCOP(=O)([O-])OCC[N+](C)(C)C", "cell line": "DH82", "technique": "MTS", "tested at": "20 µM", "time": "24 h", "endpoint": "inhibition", "result": "43.9%"}
{"Structure (SMILES)": "COc1ccc(/C=C/c2coc3ccc(OC)cc3c2=O)cc1", "cell line": "HSC-2", "technique": "MTT", "time": "23 h", "endpoint": "CC50", "result": "2.6 µM"}
{"Structure (SMILES)": "Clc1ccccc1-c1ccc(CNCC2(N3CCCC3)COC2)o1", "cell line": "U-87 MG", "tested at": "30 µM", "time": "48 h", "endpoint": "viability", "result": "63.6%"}
{"Structure (SMILES)": "C=CC(=O)N1CCC[C@@H](n2nc(-c3ccc(Oc4ccccc4)cc3)c3c(N)ncnc32)C1", "cell line": "DOHH-2", "technique": "ATP luminescence", "time": "72 h", "endpoint": "GI50", "result": "17 µM"}
{"Structure (SMILES)": "Cc1ccc(C(=O)NCc2ccsc2)cc1C#Cc1cn(C)c2ncnc(N)c12", "cell line": "32D", "endpoint": "GI50", "result": "0.106 µM"}
{"Structure (SMILES)": "COc1ccc(NC(=O)c2c(Nc3ccccc3)sc(C#N)c2NC(=O)CNc2ccc(C)cc2)cc1", "cell line": "HCT-116", "technique": "SRB", "tested at": "10 nM", "time": "48 h", "endpoint": "viability", "result": "92.4%"}
{"Structure (SMILES)": "COC(=O)c1c(C)ncn1CC(c1c[nH]c2ccc(C)cc12)c1c[nH]c2ccc(C)cc12", "cell line": "DH82", "technique": "MTS", "tested at": "20 µM", "time": "24 h", "endpoint": "inhibition", "result": "11.3%"}
{"Structure (SMILES)": "COc1ccc(NC(=O)c2c(Nc3ccccc3)sc(C#N)c2NC(=O)CNc2ccccc2Cl)cc1", "cell line": "HCT-116", "technique": "SRB", "tested at": "10 µM", "time": "48 h", "endpoint": "viability", "result": "62.9%"}
{"Structure (SMILES)": "CC(C)Cc1nn(C)c(=O)c2c(SCCCO)n(Cc3ccc(Cl)nc3)cc12", "cell line": "Raji", "technique": "MTT", "time": "96 h", "endpoint": "EC50", "result": "1 µM"}
{"Structure (SMILES)": "c1ccc(-c2ccc(CNCC3(N4CCCC4)COC3)o2)cc1", "cell line": "U-87 MG", "tested at": "30 µM", "time": "48 h", "endpoint": "viability", "result": "0.534%"}
{"Structure (SMILES)": "COc1ccc(NCC(=O)Nc2c(C#N)sc(Nc3ccccc3)c2C(=O)Nc2ccc(OC)cc2)cc1", "cell line": "HCT-116", "technique": "SRB", "tested at": "1 nM", "time": "48 h", "endpoint": "viability", "result": "99.5%"}
{"Structure (SMILES)": "CC(C)Cc1nn(C)c(=O)c2c(SCCCO)n(Cc3ccnc(NCCCCCN)c3)cc12", "cell line": "Raji", "technique": "MTT", "time": "96 h", "endpoint": "EC50", "result": "0.69 µM"}
{"Structure (SMILES)": "COc1ccc(NC(=O)c2c(Nc3ccccc3)sc(C#N)c2NC(=O)CNc2ccccc2[N+](=O)[O-])cc1", "cell line": "HCT-116", "technique": "SRB", "tested at": "10 nM", "time": "48 h", "endpoint": "viability", "result": "90.4%"}
{"Structure (SMILES)": "Cc1ccc(C(=O)NCc2ccsc2)cc1C#Cc1cn(CCN(C)C)c2ncnc(N)c12", "cell line": "32D", "endpoint": "GI50", "result": "> 1 µM"}
{"Structure (SMILES)": "CC(C)Cc1nn(C)c(=O)c2c(SCCCO)n(Cc3cc(NCCCCCN)nc4ccccc34)cc12", "cell line": "Raji", "technique": "MTT", "time": "96 h", "endpoint": "EC50", "result": "0.055 µM"}
{"Structure (SMILES)": "Cn1nnc2c(C(N)=O)ncn2c1=O", "cell line": "KATO3", "endpoint": "EC50", "result": "592 µM"}
{"Structure (SMILES)": "CCc1ncn(CC(c2c[nH]c3ccc(C)cc23)c2c[nH]c3ccc(C)cc23)c1C(=O)OC", "cell line": "DH82", "technique": "MTS", "tested at": "20 µM", "time": "24 h", "endpoint": "inhibition", "result": "6.1%"}
{"Structure (SMILES)": "COc1ccc(NC(=O)c2c(Nc3ccccc3)sc(C(=O)NN=Cc3ccc(C)cc3)c2NC(C)=O)cc1", "cell line": "HCT-116", "technique": "SRB", "tested at": "100 µM", "time": "48 h", "endpoint": "viability", "result": "76.1%"}
{"Structure (SMILES)": "CCn1cc(C#Cc2cc(C(=O)NCc3ccsc3)ccc2C)c2c(N)ncnc21", "cell line": "32D", "endpoint": "GI50", "result": "0.0233 µM"}
